Most compounds without a hit are left out; they make up all but 3.1% or so of the library.
OX1R antag-1 = human HCRTR1 antagonism | O43613 | CHO/OX1R cells, Fluo-8 calcium fluorescence, orexin A | inhibition, % at 5 µM | 0.43% of 330,000 active | AID 434989;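 active means inhibition above its plate's threshold, mean inhibition of all tested compounds on the plate plus 3 SD, cut at about 37% in these data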;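 further: 0% = orexin A challenge wells and 100% = SB-334867-A antagonist wells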
CHO parental Ca = counter-screen for OX1R antagonists: effect in parental CHO cells | AID 463079 | 0.63% of 330,000 active | inhibition, % at 5.6 µM | parental CHO-K1, ATP-induced calcium, Fluo-8 fluorescence;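 active means inhibition above that plate's mean sample inhibition plus 3 SD, cut at about 26% in these data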;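 further: 0% = ATP-challenged DMSO wells and 100% = DMSO wells without ATP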
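Assay system – parental CHO cells · Reagent – ATP stimulus · Detection – intracellular calcium via Fluo-8 no-wash fluorescent dye · Evaluation – percent inhibition of ATP-evoked calcium rise, normalized to controls · Controls – ATP wells versus no-ATP DMSO wells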
GalR3 antag = antagonists of human GalR3; O60755; HEK293 GalR3-CNG cAMP membrane potential fluorescence; galR3 body fused to GalR1 C-terminus; inhibition, % at 3 µM; 0.44% of 360,000 active;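 active means inhibition above the screen-wide average plus 3 SD, cut at about 13% in these data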;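 further: forskolin and galanin both at EC90 stimulate the cells; cAMP rise reported by CNG channel membrane potential dye signal; 0% = forskolin plus galanin with DMSO and 100% = forskolin alone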
Target sequence (O60755 1-299 limits assumed): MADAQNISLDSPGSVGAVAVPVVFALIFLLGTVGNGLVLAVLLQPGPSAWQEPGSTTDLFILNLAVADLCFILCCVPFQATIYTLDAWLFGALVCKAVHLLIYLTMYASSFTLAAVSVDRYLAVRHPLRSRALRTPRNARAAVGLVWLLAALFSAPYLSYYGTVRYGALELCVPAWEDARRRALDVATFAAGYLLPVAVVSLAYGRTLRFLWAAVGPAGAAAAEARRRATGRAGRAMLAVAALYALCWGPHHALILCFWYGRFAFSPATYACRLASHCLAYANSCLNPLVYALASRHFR
GPR7 antagonist = human neuropeptides B/W receptor 1 antagonism; AID 1861; P48145; 1.1% of 290,000 active; GPR7-expressing cells, fluorescence antagonist assay; inhibition, % at 4.4 µM; in the data active means inhibition above about 16%, passing the limit was not always enough;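 further: cells stimulated with the agonist NPW; 0% = agonist with vehicle and 100% = vehicle without agonist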
Target sequence (P48145 whole entry, looked up): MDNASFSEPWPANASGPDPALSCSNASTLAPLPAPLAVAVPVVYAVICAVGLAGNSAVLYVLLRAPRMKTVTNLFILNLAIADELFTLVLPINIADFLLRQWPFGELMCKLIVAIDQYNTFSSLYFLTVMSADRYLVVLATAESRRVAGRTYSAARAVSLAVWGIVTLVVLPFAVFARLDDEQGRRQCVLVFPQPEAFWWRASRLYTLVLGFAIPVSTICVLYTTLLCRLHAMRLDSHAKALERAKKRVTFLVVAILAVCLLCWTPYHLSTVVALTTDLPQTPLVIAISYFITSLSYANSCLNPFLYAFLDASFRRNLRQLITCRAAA
OX1R antag-2 = antagonists of human orexin 1 receptor (OX1R); O43613; OX1R-expressing cells, FRET antagonist read-out; inhibition, % at 6.6 µM; 1.8% of 330,000 active; in the data active means inhibition mostly above about 38%, no sharp cut-off; inactive means mostly below about 40%;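 further: 0% = agonist challenge alone and 100% = reference antagonist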
GPR7 antag cf = confirmation of human GPR7 antagonists; shares compounds with GPR7 antagonist; GPR7-expressing cells, calcium fluorescence antagonist mode; inhibition, % at 4.4 µM; 52% of 2,400 active; in the data active means inhibition above about 24%;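 further: stimulated with the GPR7 agonist NPW; 0% = agonist plus vehicle and 100% = vehicle alone without agonist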
MCHR1 antagonist = MCHR1 (human) antagonism in GPR7 counter-screen; inhibition, % at 4.4 µM; MCHR1-expressing cells, fluorescence antagonist assay; shares compounds with GPR7 antagonist; 62% of 2,400 active; in the data active means inhibition above about 22%;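 further: 0% = vehicle with agonist and 100% = vehicle without agonist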
An asterisk follows results filed as active; nt = not tested or not shown.

SMILES | OX1R antag-1 | CHO parental Ca | GalR3 antag | GPR7 antagonist | OX1R antag-2 | GPR7 antag cf | MCHR1 antagonist
CCC(=O)Nc1nc(CC(=O)Nc2ccccc2OC)cs1 | -9 | -2 | -3 | -7 | 15 | nt | nt
C[C@H](CO)N1C[C@H](C)[C@@H](CN(C)S(=O)(=O)c2ccc3ccccc3c2)OCc2cnnn2CCCC1=O | nt | nt | -7 | nt | nt | nt | nt
Cc1ccc(S(=O)(=O)c2cc3c(=O)n4ccccc4nc3n(CCCN3CCOCC3)c2=N)cc1C | -18 | -25 | -1 | -13 | 26 | nt | nt
O=C(C#Cc1ccccc1)c1ccco1 | 25 | 16 | -4 | 56* | 23 | 58* | 66*
COc1cccc(OCc2ccc(Cn3nc(NC(=O)NCCc4ccc(OC)c(OC)c4)c4ccccc43)cc2)c1 | nt | nt | -5 | nt | nt | nt | nt
CC(=O)c1nn(-c2cccc(Br)c2)cc1C(=O)c1ccccc1 | -25 | -10 | -3 | -3 | 2 | nt | nt
CCOC(=O)c1c(C)[nH]c(C(=O)COC(=O)c2ccc(O)cc2O)c1C | -4 | 2 | -7 | 19 | 11 | nt | nt
Cc1ccc(N2CN(S(=O)(=O)c3cccc([N+](=O)[O-])c3)c3nc4ccccc4nc32)cc1 | -10 | 3 | -1 | -25 | 9 | nt | nt
Nc1ncc([N+](=O)[O-])cc1Br | 3 | 0 | 0 | -9 | 18 | nt | nt
O=Cc1c(-[n+]2ccccc2)nc([O-])n1-c1ccccc1 | -16 | 0 | -1 | 0 | 35 | nt | nt
O=C1NC(c2ccccc2)c2c(-c3ccccc3)n[nH]c21 (configuration not stated) | nt | nt | -7 | nt | nt | nt | nt
CN1C(=O)C(CC(=O)Nc2ccc(F)cc2)N(CCCc2ccccc2)C1=S (configuration not stated) | 48* | 4 | 0 | 26* | 52 | 24* | 41*
O=C(Nc1ccc(Cl)cc1)N1CCCN(Cc2ccc(F)cc2)C1 | -5 | -8 | -7 | 88* | 4 | 43* | 42*
CN(c1ccccc1)S(=O)(=O)c1ccc(NC(=O)c2nc(S(C)(=O)=O)ncc2Cl)cc1 | 38 | 32 | -5 | 92* | 37 | 91* | 102*
CCCS(=O)(=O)NC(=O)C1(C)CCCN(C(=O)c2ccc(OC)cc2OC)C1 (configuration not stated) | nt | nt | -1 | nt | nt | nt | nt
CC1CCCC(NC(=S)Nc2ccc(SC(F)F)cc2)C1C (configuration not stated) | 60* | 48* | -4 | 45* | 35 | 32* | 54*
COc1ccc(N(C)S(=O)(=O)c2ccc(Cl)c(C(=O)NCCc3ccc(Cl)cc3)c2)cc1 | -2 | -26 | -7 | 45* | 23 | 48* | 50*
Cc1ccc(NC(=O)C2(C)CCN2CCc2ccccc2)cc1O (configuration not stated) | nt | nt | -7 | nt | nt | nt | nt
CC(C)CCNC(=O)C(c1ccco1)N(Cc1cccs1)C(=O)Cn1nnc2ccccc21 (configuration not stated) | nt | nt | -8 | 33* | nt | 11 | 10
COC(=O)c1ccc(NC(CC(C)C)C(=O)OC)c([N+](=O)[O-])c1 (configuration not stated) | -12 | -10 | 4 | -11 | 2 | nt | nt
Cc1ccc(-n2nnnc2SCC(=O)Nc2ccc3c(c2)OCCO3)cc1C | -22 | -25 | 2 | 21* | 27 | 9 | 5
COCCN1C(=O)[C@H]2C[C@@]13O[C@H](C1CCCCC1)N=C3CC1c3ccccc3C[C@@]12C (some centres not stated) | nt | nt | -7 | nt | nt | nt | nt
COc1cccc(CC(=O)N2CCN(C(=O)C(=O)c3ccc(OC)c(OC)c3)CC2)c1 | nt | nt | -6 | nt | nt | nt | nt
Cc1cc(NC(=O)COC(=O)c2c(C)noc2C)ccc1Br | -10 | -5 | -7 | 36* | 18 | 18 | 25*
O=C(NCC1CC1)Nc1ccccc1F | 12 | -1 | -11 | 99* | -1 | -7 | 14
SMILES | OX1R antag-1 | CHO parental Ca | GalR3 antag | GPR7 antagonist | OX1R antag-2 | GPR7 antag cf | MCHR1 antagonist
Cc1ccc(S(=O)(=O)N(Cc2ccc(F)cc2)Cc2ccco2)cc1 | 9 | 24 | -6 | 32* | 20 | 30* | 58*
Cc1ccc(S(=O)(=O)Nc2cccnc2)cc1 | -4 | -6 | -4 | 12 | 0 | nt | nt
COc1ccccc1N(CC(=O)NCCSCc1ccccc1)S(C)(=O)=O | -20 | -6 | -7 | 7 | -5 | nt | nt
COC(=O)c1ccc(OCC2c3cc(OC)c(OC)cc3CCN2C(=O)C2CC2)cc1 (configuration not stated) | -19 | 3 | -6 | 27* | 9 | 43* | 29*
CN(C)CCNC(=O)c1ccc(COc2ccc(Cl)cc2Cl)cc1 | -14 | -4 | -6 | 30* | 6 | 40* | 52*
COc1cccc(CNC(=O)[C@H]2CCCN2C(=O)[C@H]2CCCN2C(=O)c2ccc(F)c(F)c2)c1 | nt | nt | -6 | nt | nt | nt | nt
COc1cccc(NC(=O)c2nc(S(C)(=O)=O)ncc2Cl)c1 | -8 | 8 | 8 | 33* | 39 | 42* | 33*
Cn1nnnc1SCCNCc1cc(Cl)ccc1OCc1ccccc1 | -16 | -12 | -2 | 24* | 10 | 24 | 44*
COc1ccc(C(CCNCc2ccc(F)cc2)c2ccc(F)cc2)cc1 (configuration not stated) | 1 | -9 | -6 | 39* | 21 | 50* | 77*
CCOC(=O)c1ccc(NC(=O)Nc2ccc(F)cc2)cc1 | 1 | 22 | -9 | 23* | 52* | 47* | 55*
Cc1ccc(-c2noc(=O)n2CC(=O)Nc2ccc(S(=O)(=O)NC3CC3)cc2)cc1 | 15 | 7 | -8 | 23* | 8 | 47* | 30*
COc1ccc(-n2c(=O)[nH]c3cc(C(=O)NCCc4ccc(Cl)cc4)ccc3c2=O)cc1OC | -2 | -3 | -7 | 36* | 22 | 36* | 60*
COCCSc1ccccc1C(=O)Nc1ccncc1 | -2 | -10 | -10 | 57* | 2 | -9 | -12
C[C@H](CO)N1C[C@H](C)[C@@H](CN(C)C(=O)c2cnccn2)Oc2cc(C#CCC3CCCC3)ccc2S1(=O)=O | nt | nt | -5 | nt | nt | nt | nt
COc1ccc(-n2c(CN3CCN(c4ccccc4OC)CC3)nc3ccc([N+](=O)[O-])cc3c2=O)c(OC)c1 | nt | nt | -7 | -16 | nt | nt | nt
CCOC(=O)C1CCN(C(=O)C(C)Sc2nnc3ccccn23)CC1 (configuration not stated) | -2 | 1 | -5 | nt | 11 | nt | nt
CCOc1ccc(-c2nnc(N)s2)cc1 | -11 | -6 | -2 | 29* | 10 | -4 | -4
Cc1ccc(C)c(NC(=O)CN(C)C(=O)Cc2coc3cc(C)c(C)cc23)c1 | -15 | -12 | nt | nt | 23 | nt | nt

High-throughput results: PubChem BioAssay, The Scripps Research Institute Molecular Screening Center
